# This is one part of a sample in which hits are shown more often than they occur.
# Insulin prom act = activators of insulin promoter-driven GFP, primary screen, imaging, TRM-6 cells, eGFP reporter, cell count; plate-scaled: unstimulated 0, stimulated control 100; activation, % at 2 µM; 130,000 compounds, 0.81% hits; AID 1296, 2008;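 active = activation at 2 µM above a set limit, confirmed on inspection of the cell images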;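 also: share of cells whose green reporter signal exceeds an intensity cutoff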
#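 Material: Human fetal islet-derived TRM-6 cells with tamoxifen-inducible insulin promoter–eGFP reporter | Medium: Low-glucose (5.5 mM) medium with tamoxifen | Probe or stimulus: Tamoxifen inducer, 0.75 µM, in seeding medium | Schedule: Tamoxifen pre-incubation 15 h overnight, then compound exposure 48 h at 37 °C | Detection: High-content imaging of fixed cells with Hoechst nuclear stain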
# Starred values were filed as active, the others as inactive.
SMILES,Insulin prom act
COc1ccc(CCNC(=O)COC(=O)c2cc(OC)c(OC)cc2OC)cc1OC,-9.1
COc1ccc(/C=N/NC(=O)CCc2c(C)n[nH]c2C)cc1O,8.3
COc1ccc(OC)c(/C=N/NC(=O)c2ccc(Cn3cc([N+](=O)[O-])cn3)o2)c1,-6.7
Cc1cc(Cl)c(OCCN2C(=O)NC(C)(C)C2=O)c(Br)c1,538.5*
CCCCC(Nc1ncnc2ccccc12)C(=O)O (stereo unspecified),-3.3
O=C1NN(c2ccc(F)cc2)C(=O)/C1=C\C=C\c1ccco1,3.4
O=C(CCN1C(=O)/C(=C/C=C/c2ccccc2)SC1=S)Nc1cccnc1,-5.4
CC1CCN(C(=O)CSc2nnc(Cc3cccn3C)n2-c2ccc(F)cc2)CC1,-71.4
O=C(CSc1nnc2n(C3CCCC3)c(=O)c3ccccc3n12)N1CCCCCC1,121.4*
COc1ccc(C(C)NC(=O)Cc2ccc(Br)cc2)cc1 (stereo unspecified),3.6
CCn1c(=O)c(C(=O)CN2CCCc3ccccc32)c(N)n(Cc2ccccc2)c1=O,103.1
CCC1Oc2ccc(C)cc2N(CC(=O)N(Cc2ccc(C)o2)C2CCCC2)C1=O (stereo unspecified),256.3
c1cc2c3c(cccc3c1)C(N1CCN(C3=Nc4cccc5cccc3c45)CC1)=N2,-6.7
COc1cc([N+](=O)[O-])cc2sc(NC(=O)C3CC3)nc12,0.0
Cc1ccc2cc(CN(CCO)Cc3nnnn3Cc3ccc(F)cc3)c(=O)[nH]c2c1,140.0*
CS(=O)(=O)c1ccc(S(=O)CC(=O)OCc2ccccc2)c([N+](=O)[O-])c1 (stereo unspecified),192.3
CNC(=O)/C(C#N)=C\c1ccc(CNS(=O)(=O)c2ccccc2)o1,2.6
CCCCNC(=O)c1ccc(CNc2c(N3CCC(C(=O)OCC)CC3)c(=O)c2=O)cc1,-4.7
O=C(COc1ccc(S(=O)(=O)NC2CCCCC2)cc1Cl)NCc1ccc2c(c1)OCO2,100.0*
CN(C)C=NC(=O)c1cc(C(=O)c2ccc(C(C)(C)C)cc2)c[nH]1,0.0
COC(=O)CN1C(=O)S/C(=C/c2ccc(N3CCCCC3)o2)C1=O,183.9*
COc1ccc(C(C)NC(=O)c2ccccc2)cc1 (stereo unspecified),2.9
Cc1cc(=O)oc(C)c1C(=O)NCCCN1CCN(c2ccc(F)cc2)CC1,9.1
CCc1nnc(NC(=O)c2ccc(-c3ccc([N+](=O)[O-])cc3Cl)o2)s1,0.0
C=CCNC(=S)NNC(=O)COc1cccc(Cl)c1,0.0
SMILES,Insulin prom act
O=C(CN1CCCC1)N1c2ccccc2Sc2ccccc21,110.0
CCCCN(Cc1ccccc1)S(=O)(=O)c1ccc2[nH]c(=O)oc2c1,9.8
CCOC(=O)CSc1nc(C(C)(C)C)nc2ccccc12,-4.8
CCn1c(SCC(=O)N/N=C/c2cc(OC)c(O)c(OC)c2)nc2ccccc21,-2.7
CN1CCN(C(=O)c2ccc(N3CCCC3=O)cc2)CC1,0.0
O=S1(=O)C=C(Sc2nnc(-c3ccccc3)o2)c2ccccc21,270.4*
Cc1ccc(NC(=S)NN2CCN(C)CC2)cc1,-3.6
CCCCNC(=O)CCN1N=C(c2ccccc2)CCC1=O,136.4
COc1ccc(C2c3cc(OC)c(OC)cc3CCN2C2CC(=O)N(c3ccccc3)C2=O)cc1OC (stereo unspecified),9.7
COC(=O)CNc1ccc2c(c1)OCO2,393.3
c1ccc(Oc2ccc(-c3ccnc4nc(N5CCOCC5)nn34)cc2)cc1,-2.9
CSc1nc2c(c(-c3ccccc3)c1C#N)CCC2,411.1*
c1ccc(C2OC3c4cccc5cccc(c45)C3N2c2ccccc2)cc1 (stereo unspecified),-3.4
COC(=O)c1cn(NC(=O)c2ccc(OC)c(OC)c2)c(=O)c2ccccc12,6.8
O=C(N/N=C/C1=C(N2CCOCC2)C(=C\c2ccccc2)/CC1)Nc1ccccc1,6.5
C=CCNc1nc(NCCN2CCOCC2)nc(N2CCOCC2)n1,493.3*
N#C/C=C(/N)N1CCN(c2ccc(Cl)c(Cl)c2)CC1,-3.1
O=C(N/N=C\c1ccccn1)C1COc2cc3ccccc3cc2O1 (stereo unspecified),-6.5
CC(C)c1ccccc1NS(=O)(=O)N(C)C,380.0*
CCc1nnc(NC(=O)C2Cc3ccccc3CN2S(=O)(=O)c2c(C)c(C)cc(C)c2C)s1 (stereo unspecified),2.9
O=C(c1c[nH]c2ccc(S(=O)(=O)N3CCC4(CC3)OCCO4)cc2c1=O)N1CCOCC1,0.0
CN(Cc1nc(-c2ccncc2)no1)S(=O)(=O)c1ccccc1,23.5
CCOc1ccccc1C1NC(=O)NC(C)=C1C(=O)OC1CCCC1C (stereo unspecified),5.3
O=C(NCCCn1ccnc1)C(=O)NCc1ccccc1,-3.4
O=C(NCc1ccccc1)c1ccco1,-9.5
CCCCn1nnnc1SCC(=O)Nc1ccc(N(C)C)cc1,166.7
Cc1ccc(-c2cc(C(=O)NCC3CCCO3)no2)cc1 (stereo unspecified),8.6
